{"data": "Measurements pooled from the literature", "target": "Death-associated protein kinase 3 (DAPK3, Homo sapiens, UniProt O43293)", "note": "Lines come from different studies, so protocols differ."}
{"SMILES": "Cc1ccc(NC(=O)c2ccc(C)c(C(F)(F)F)c2)cc1C#Cc1nn(C2CCC(O)CC2)c2ncnc(N)c12 (stereo not shown)", "assay": "cell-free assay", "conditions": "10 µM", "endpoint": "remaining signal", "result": "110%"}
{"SMILES": "Nc1ncnc2occ(-c3ccc(NC(=O)Nc4cc(C(F)(F)F)ccc4F)cc3)c12", "assay": "cell-free assay, inhibitor", "conditions": "20 µM", "endpoint": "remaining signal", "result": "7.9%"}
{"SMILES": "Cc1sc(C(=O)NC2COC2)cc1-n1cc(NC(=O)Nc2c(F)cccc2Cl)cn1", "assay": "enzyme activity, inhibitor", "conditions": "10 µM", "endpoint": "remaining activity", "result": "101%"}
{"SMILES": "Clc1ccc(Nc2nnc(Cc3ccncc3)c3ccccc23)cc1", "assay": "cell-free assay", "conditions": "0.5 µM", "endpoint": "remaining signal", "result": "107%"}
{"SMILES": "C[C@H](c1ccc(F)cc1)N(Cc1cccc(C(=O)O)c1)C(=O)c1cnc2ccccc2c1", "assay": "cell-free assay, competition with immobilised ligand", "conditions": "1 µM", "endpoint": "remaining binding", "result": "100%"}
{"SMILES": "COc1cc(-c2cc(-c3ccc(N4CCNCC4)cc3)cnc2C)cc(OC)c1OC", "assay": "enzyme activity, inhibitor", "conditions": "0.1 µM", "endpoint": "inhibition", "result": "1%"}
{"SMILES": "CCCS(=O)(=O)Nc1ccc(F)c(C(=O)c2c[nH]c3ncc(-c4ccc(Cl)cc4)cc23)c1F", "assay": "enzyme activity, inhibitor", "conditions": "1 µM", "endpoint": "inhibition", "result": "< 10%"}
{"SMILES": "COc1cc2ncnc(Nc3ccc(Oc4ccccc4)cc3C)c2cc1OC", "assay": "enzyme activity, inhibitor", "conditions": "1 µM", "endpoint": "inhibition", "result": "-4%"}
{"SMILES": "N#CC1(c2ccccn2)CCN(Cc2cc(C(=O)N3CCCC3)c(=O)n3ccccc23)CC1", "assay": "cell-free assay, competition with immobilised ligand", "conditions": "1 µM", "endpoint": "remaining binding", "result": "86%"}
{"SMILES": "CN1CC(Oc2cnc(C#N)cc2-c2ccn3nc(NC(=O)C4CC4)cc3c2)C1", "assay": "enzyme activity, inhibitor", "conditions": "1 µM", "endpoint": "inhibition", "result": "4%"}
{"SMILES": "Cc1cc(NC(=O)c2cccc(S(F)(F)(F)(F)F)c2)cc(-n2ccn3nc(-c4cccnc4)cc23)c1", "assay": "cell-free assay, competition with immobilised ligand", "conditions": "1 µM", "endpoint": "remaining binding", "result": "100%"}
{"SMILES": "O=C1NC(=O)c2cc(Nc3ccc(F)cc3)c(Nc3ccc(F)cc3)cc21", "assay": "cell-free assay", "conditions": "0.5 µM", "endpoint": "remaining signal", "result": "101%"}
{"SMILES": "CC(C)(C)c1nc2c(s1)c1nc(N)ncc1c1ccc(NS(=O)(=O)c3c(F)cccc3F)c(F)c12", "assay": "enzyme activity, inhibitor, radiometric", "conditions": "1 µM", "endpoint": "remaining activity", "result": "58%"}
{"SMILES": "Cc1nc(Cc2cccc(C(F)(F)F)c2)sc1-c1ccc(C(N)=O)nc1", "assay": "cell-free assay, competition with immobilised ligand", "conditions": "1 µM", "endpoint": "remaining binding", "result": "88%"}
{"SMILES": "CS(=O)(=O)CCNCc1ccc(-c2ccc3ncnc(Nc4ccc(OCc5cccc(F)c5)c(Cl)c4)c3c2)o1", "assay": "cell-free assay", "conditions": "0.5 µM", "endpoint": "remaining signal", "result": "97.4%"}
{"SMILES": "Cc1ccc(Nc2nccc(N(C)c3ccc4c(C)n(C)nc4c3)n2)cc1S(N)(=O)=O", "assay": "enzyme activity, inhibitor", "conditions": "10 µM", "endpoint": "inhibition", "result": "-2%"}
{"SMILES": "Cn1c2c(c3ccc(Cl)c(Cl)c31)C(C#N)C1(CCNCC1)NC2=O (racemic)", "assay": "thermal stability, DSF", "conditions": "10 µM", "endpoint": "ΔTm", "result": "> 8 °C"}
{"SMILES": "CSc1cccnc1N1CCN(Cc2nc3ccccc3[nH]2)CC1", "assay": "cell-free assay, competition with immobilised ligand", "conditions": "1 µM", "endpoint": "remaining binding", "result": "100%"}
{"SMILES": "O=C1Nc2ccc(Cl)cc2C1=Cc1cc(Cl)c(O)c(Cl)c1", "assay": "cell-free assay", "conditions": "0.5 µM", "endpoint": "remaining signal", "result": "82.3%"}
{"SMILES": "CCCOc1ccc(OC)c(F)c1C(=O)c1ccc(C(=O)N[C@@H]2CNC[C@H]2NC(=O)c2ccc3[nH]ncc3c2)cc1", "assay": "enzyme activity, inhibitor", "conditions": "10 µM", "endpoint": "remaining activity", "result": "40%"}
{"SMILES": "Cc1nc(C2CCN(C(=O)c3ccc(OC(F)(F)F)cc3N)CC2)c2ncc(N3CCN(C)CC3)cc2n1", "assay": "cell-free assay, competition with immobilised ligand", "conditions": "1 µM", "endpoint": "remaining binding", "result": "100%"}
{"SMILES": "N#CCCc1ccc2c(c1)-c1[nH]c3ccc([N+](=O)[O-])cc3c1CC(=O)N2", "assay": "cell-free assay", "conditions": "0.5 µM", "endpoint": "remaining signal", "result": "99.3%"}
